Reference: ChEMBL document CHEMBL3351250, “Modified salicylanilide and 3-phenyl-2H-benzo[e][1,3]oxazine-2,4(3H)-dione derivatives as novel inhibitors of osteoclast differentiation and bone resorption” (J Med Chem, 2014)
Calls of active or inactive are those of the source. The rule behind the calls is not given here.

What was measured:
RAW264.7 [1] = test: Inhibition of RANKL-induced NFATc1 protein expression in mouse RAW264.7 cells nuclear extracts at 5 to […] pre-treated for 1 hr before RANKL stimulation measured after 24 hrs by Western blotting method; format: functional, cell-based
RAW264.7 [2] = test: Inhibition of RANKL-induced osteoclastogenesis in mouse RAW264.7 cells assessed as reduction in TRAP activity incubated for 4 days by TRAP staining assay; format: functional, cell-based; details: for IC50: RAW264.7, 96 h
In short: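 RAW264.7 cells were RANKL-differentiated (100 ng/mL recombinant soluble murine RANKL in α-MEM/10% FBS, compounds at various concentrations, 4 days, medium changed day 2). TRAP activity was read with 2 mg/mL 4-nitrophenyl phosphate in 0.09 M citrate buffer for 15 min at 37 °C, stopped with 0.1 N NaOH. Expressed as % of RANKL-only; IC50 is 50% inhibition.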

RAW264.7 [3] = test: Inhibition of RANKL-induced osteoclastogenesis in mouse RAW264.7 cells assessed as TRAP+ multinucleated cells level at […] incubated for 4 days by TRAP staining assay; format: functional; design: scale not given: the % may be the effect or the level left
RAW264.7 [4] = test: Inhibition of RANKL-induced osteoclastogenesis in mouse RAW264.7 cells assessed as TRAP+ multinucleated cells level at 10 uM incubated for 4 days by TRAP staining assay; format: functional; design: scale not given: the % may be the effect or the level left
In short: (§1)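 Cells plated at 1 × 10³ (96-well) or 5 × 10⁴ (48-well) in α-MEM with 10% FBS, 2 mM […], 100 ng/mL recombinant murine RANKL and compound for 4 days; medium changed on day 2. Fixed in acetone/citrate/formaldehyde for 5 min and TRAP-stained. TRAP⁺ cells with >5 nuclei counted by light microscopy, expressed as % of the RANKL-only group.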

RAW264.7 [5] = test: Inhibition of RANKL-induced NFATc1 protein expression in mouse RAW264.7 cells nuclear extracts assessed as NFATc1 level at […] pre-treated for 1 hr before RANKL stimulation measured after 24 hrs by Western blotting method relative to TBP protein; format: functional
RAW264.7 [6] = test: Inhibition of RANKL-induced NFATc1 protein expression in mouse RAW264.7 cells nuclear extracts assessed as NFATc1 level at 5 uM pre-treated for 1 hr before RANKL stimulation measured after 24 hrs by Western blotting method relative to TBP protein; format: functional
In short: (§2)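 Cells (1 × 10⁶ per 6 cm plate) attached 24 h in DMEM/10% FBS. Pretreated with compound in α-MEM/10% FBS for 1 h, then RANKL 100 ng/mL for 24 h. Nuclear extracts (18 μg) run on 12% SDS-PAGE and blotted with monoclonal anti-NFATc1 or anti-NF-κB (1:1000, 12 h, 4 °C) plus HRP secondary, ECL detection. Band signal normalized to TATA-box binding protein.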

RAW264.7 [7] = test: Inhibition of RANKL-induced osteoclastogenesis in mouse RAW264.7 cells assessed as TRAP+ multinucleated cells level incubated for 4 days by TRAP staining assay; format: functional, cell-based; details: RAW264.7, 96 h
In short: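 RAW264.7 cells in α-MEM with 10% FBS, 2 mM […], 100 ng/mL recombinant soluble murine RANKL and a range of compound concentrations for 4 days, with medium changed on day 2. Cells fixed in acetone/citrate/formaldehyde for 5 min and TRAP-stained. Cells with >5 nuclei counted by light microscopy and expressed as % of RANKL-only; IC50 is 50% inhibition.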

RAW264.7 [8] = test: Inhibition of RANKL-induced TRAP mRNA expression in mouse RAW264.7 cells at 5 to […] pre-treated for 1 hr before RANKL stimulation measured after 24 to 48 hrs by RT-PCR method; format: functional, cell-based
RAW264.7 [9] = test: Inhibition of RANKL-induced c-fos mRNA expression in mouse RAW264.7 cells at 5 to […] pre-treated for 1 hr before RANKL stimulation measured after 24 to 48 hrs by RT-PCR method; format: functional, cell-based
[10] = Cytotoxicity against mouse RAW264.7 cells assessed as survival rate at 10 uM after 24 hrs by MTT assay; format: cell-based; details: read-out: Activity
In short: (§3)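 Cells at 1 × 10⁴/well in DMEM + 10% FBS, exposed to compounds for 24 h at 37 °C, 5% CO₂. After PBS washes, MTT (0.5 mg/mL in medium) added for 1 h at 37 °C; formazan dissolved in DMSO, absorbance read at 540 nm. Viability expressed as % of DMSO control; CC₅₀ is the concentration giving 50% loss of mean viability (N = 3).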

RAW264.7 [11] = test: Inhibition of RANKL-induced osteoclastogenesis in mouse RAW264.7 cells assessed as TRAP+ multinucleated cells level at 2.5 uM incubated for 4 days by TRAP staining assay; format: functional; design: scale not given: the % may be the effect or the level left; in short: as §1
[12] = Toxicity in mouse MC3T3-E1 cells assessed as effect on osteoblast differentiation by measuring ALP activity at […] incubated for 14 days in presence of beta-glycerol phosphate and ascorbic acid; format: cell-based; details: mc3t3-e1, 336 h
RAW264.7 [13] = test: Cytotoxicity against mouse RAW264.7 cells assessed as survival rate at 5 and 10 uM after 24 hrs by MTT assay; format: cell-based; details: raw264.7, 24 h; in short: as §3
RAW264.7 [14] = test: Inhibition of RANKL-induced osteoclastogenesis in mouse RAW264.7 cells assessed as TRAP+ multinucleated cells level at 5 uM incubated for 4 days by TRAP staining assay; format: functional; design: scale not given: the % may be the effect or the level left; in short: as §1
RAW264.7 [15] = test: Inhibition of RANKL-induced bone resorption in mouse RAW264.7 cells incubated for 4 days by toluidine blue staining based pit formation assay; format: functional, cell-based
In short: (§4)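 Seeded at 1 × 10⁴/well onto dentine slices in α-MEM/10% FBS with 100 ng/mL RANKL plus compound. Medium with compound renewed every 2 days. On day 4, cells removed with 1 M ammonium hydroxide, slices stained with 0.1% toluidine blue, pits imaged by light microscopy. Resorbed area expressed as fraction of total area; significance versus the RANKL-only group.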

RAW264.7 [16] = test: Inhibition of RANKL-induced NFkappaB protein expression in mouse RAW264.7 cells nuclear extracts assessed as NFkappaB level at […] pre-treated for 1 hr before RANKL stimulation measured after 24 hrs by Western blotting method relative to TBP protein; format: functional
RAW264.7 [17] = test: Inhibition of RANKL-induced DC-STAMP mRNA expression in mouse RAW264.7 cells at 5 to […] pre-treated for 1 hr before RANKL stimulation measured after 24 to 48 hrs by RT-PCR method; format: functional, cell-based
RAW264.7 [18] = test: Inhibition of RANKL-induced NFkappaB protein expression in mouse RAW264.7 cells nuclear extracts at 5 to […] pre-treated for 1 hr before RANKL stimulation measured after 24 hrs by Western blotting method; format: functional, cell-based
RAW264.7 [19] = test: Inhibition of RANKL-induced NFkappaB protein expression in mouse RAW264.7 cells nuclear extracts assessed as NFkappaB level at 5 uM pre-treated for 1 hr before RANKL stimulation measured after 24 hrs by Western blotting method relative to TBP protein; format: functional; in short: as §2
RAW264.7 [20] = test: Inhibition of RANKL-induced cathepsin K mRNA expression in mouse RAW264.7 cells at 5 to […] pre-treated for 1 hr before RANKL stimulation measured after 24 to 48 hrs by RT-PCR method; format: functional, cell-based
RAW264.7 [21] = test: Inhibition of RANKL-induced NFATc1 mRNA expression in mouse RAW264.7 cells at 5 to […] pre-treated for 1 hr before RANKL stimulation measured after 24 to 48 hrs by RT-PCR method; format: functional, cell-based
[22] = Toxicity in mouse MC3T3-E1 cells assessed as effect on osteoblast differentiation by measuring ECM calcification activity at […] incubated for 14 days in presence of beta-glycerol phosphate and ascorbic acid by Alizarin red S staining method; format: cell-based; details: mc3t3-e1, 336 h
RAW264.7 [23] = test: Inhibition of RANKL-induced MMP9 mRNA expression in mouse RAW264.7 cells at 5 to […] pre-treated for 1 hr before RANKL stimulation measured after 24 to 48 hrs by RT-PCR method; format: functional, cell-based
[24] = Cytotoxicity against mouse RAW264.7 cells assessed as reduction in survival rate after 24 hrs by MTT assay; format: cell-based; in short: as §3
RAW264.7 [25] = test: Inhibition of RANKL-induced bone resorption in mouse RAW264.7 cells assessed as reduction in resorbed area at 2.5 to 10 uM incubated for 4 days by toluidine blue staining based pit formation assay; format: functional, cell-based; in short: as §4

Row | Compound | inhibition (RAW264.7 [1]) | inhibition (RAW264.7 [2]) | IC50 (RAW264.7 [2]) [µM] | Activity (RAW264.7 [3]) [%] | Activity (RAW264.7 [4]) [%] | fold change (FC) (RAW264.7 [5]) | fold change (FC) (RAW264.7 [6]) | IC50 (RAW264.7 [7]) [µM] | inhibition (RAW264.7 [8]) | inhibition (RAW264.7 [9]) | viability at 24 h, 10 µM [10] [%] | Activity [12] | Activity (RAW264.7 [13]) | Activity (RAW264.7 [14]) [%] | inhibition (RAW264.7 [15]) | fold change (FC) (RAW264.7 [16]) | inhibition (RAW264.7 [17]) | inhibition (RAW264.7 [18]) | fold change (FC) (RAW264.7 [19]) | inhibition (RAW264.7 [20]) | further results
1 | O=c1oc2ccccc2c(=O)n1-c1ccc(I)cc1F | Dose-dependent effect | Dose-dependent effect | 7.3 | 29.1 | 1.8 | 0.72 | 0.76 | 4.9 | Dose-dependent effect | Active | 91.4 | Non-toxic | Non-toxic | 49.1 | Dose-dependent effect | 0.58 | Active | Dose-dependent effect | 0.75 | Dose-dependent effect | Activity (RAW264.7 [11]): 74.1%; inhibition (RAW264.7 [21]): Active; Activity [22]: Non-toxic; inhibition (RAW264.7 [23]): Dose-dependent effect; CC50 at 24 h [24]: 23.6 µM; inhibition (RAW264.7 [25]): Active
2 | O=c1oc2ccccc2c(=O)n1-c1ccc(Cl)cc1F | Dose-dependent effect | Dose-dependent effect | 10.6 | 45.9 | 19.7 | 0.76 | 0.99 | 7.1 | Dose-dependent effect | Active | 97.9 | Non-toxic | Non-toxic | 74.6 | Dose-dependent effect | 0.73 | Active | Dose-dependent effect | 0.77 | Dose-dependent effect | inhibition (RAW264.7 [21]): Active; Activity [22]: Non-toxic; inhibition (RAW264.7 [23]): Dose-dependent effect; CC50 at 24 h [24]: 26.5 µM; inhibition (RAW264.7 [25]): Active
